Hits are enriched below; roughly 2.3% of the tested compounds scored in any of these assays.
MT1-MMP act inh = MT1-MMP (human) activation inhibition. 360,000 compounds, 0.061% hits. P50281. AID 651647. GFP/RFP ratio change, % at 20 µM. HT1080 RFP-PRO-GFP cells, GFP/RFP ratio fluorescence, overnight; percent of plate control window, DMSO zero;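 active = GFP/RFP ratio change of at least 30% with cell ATP level not reduced by more than half and red fluorescence within 50% of control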
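Assay system: HT1080 RFP-PRO-GFP cells | Dosing: 20 µM single dose, 1% DMSO | Incubation: Cells overnight before dosing, compound overnight, 37 °C, 5% CO2 | Evaluation: GFP/RFP fluorescence ratio | Control set: DMSO-only wells and HT1080 RFP-L50D-GFP cell wells as references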
Rpn11 block = Rpn11 (human) deubiquitinase inhibition; human 26S proteasome, Ub4-pepOG fluorescence polarization; 20S core pre-blocked with epoxomicin; inhibition, % at 20 µM; O00487; 360,000 compounds, 0.59% hits;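 active = inhibition at 20 µM, scaled to each plate's controls, above about 33%, limit read from the data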
Target sequence (O00487 whole entry, looked up): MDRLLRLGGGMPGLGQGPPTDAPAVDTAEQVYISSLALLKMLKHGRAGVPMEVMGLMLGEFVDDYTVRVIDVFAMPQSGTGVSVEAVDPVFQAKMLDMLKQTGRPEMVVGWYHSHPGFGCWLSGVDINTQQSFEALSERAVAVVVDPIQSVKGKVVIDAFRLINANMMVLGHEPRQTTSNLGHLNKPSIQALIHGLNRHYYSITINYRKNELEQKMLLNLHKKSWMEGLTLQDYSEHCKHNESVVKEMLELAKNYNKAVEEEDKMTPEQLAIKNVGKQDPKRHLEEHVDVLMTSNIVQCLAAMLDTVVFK
SUMO1 PPI mod = modulators of human SUMO1-mediated protein-protein interactions. AID 602429. SUMO1 binding to a labelled peptide, TR-FRET, 1 h. inhibition, % at 20 µM. 360,000 compounds, 0.33% hits; in the data active = inhibition above about 37%
DNMT1 inh = inhibitors of human DNMT1; DNMT1 molecular beacon, Hinp1I cleavage, fluorescence; inhibition (reported as % activation of signal), % at 10 µM; AID 588458; 360,000 compounds, 0.83% hits; in the data active = inhibition above about 50%
CSN inh = blocks human CSN-mediated cullin deneddylation; inhibition, % at 12.5 µM; Purified CSN, SCF-Nedd8-OG deneddylation, fluorescence polarization; 360,000 compounds, 0.38% hits; AID 651999; Q92905;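 active = pattern-corrected inhibition above about 35%, with an unprinted fluorescence ratio check between 0.5 and 1.5, limit read from the data, passing the limit was not always enough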;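 note: 0% = enzyme with substrate and 100% = substrate without enzyme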
Target sequence (Q92905 whole entry, looked up, one chain of several): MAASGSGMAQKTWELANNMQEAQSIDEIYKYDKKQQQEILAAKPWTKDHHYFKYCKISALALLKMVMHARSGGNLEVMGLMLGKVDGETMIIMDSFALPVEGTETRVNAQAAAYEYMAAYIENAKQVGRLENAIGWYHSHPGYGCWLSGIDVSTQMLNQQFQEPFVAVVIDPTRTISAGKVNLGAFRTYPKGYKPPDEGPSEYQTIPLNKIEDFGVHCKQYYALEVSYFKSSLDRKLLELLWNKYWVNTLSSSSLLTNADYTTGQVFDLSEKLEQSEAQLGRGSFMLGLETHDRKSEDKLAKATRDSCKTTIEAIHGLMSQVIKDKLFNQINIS
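Assay system: purified human Csn5 enzyme expressed in HEK293T cells; Input: 0.24 nM Csn5 enzyme, final concentration; Reagent: 10 nM SCFSkp2-Nedd8OG; Compound dosing: 12.5 µM single point; Times: reaction 90 min, room temperature; Technique: fluorescence polarization readout.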
SKN-1 block = C. elegans SKN-1 inhibition; C. elegans VP596 Pgst-4::GFP/RFP ratio, acrylamide-induced, 24 h; inhibition, % at 21.8 µM; 360,000 compounds, 0.49% hits;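 active = interference check ratio from 0.5 to 1.5 plus GFP to RFP signal ratio inhibition reaching or exceeding a fixed threshold, cut at about 30% in these data, passing the limit was not always enough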
DNMT1 confirm = DNMT1 inhibition confirmation, single concentration; 2,300 compounds, 8% hits; DNMT1 molecular beacon HinP1I cleavage, fluorescence; inhibition, % at 10 µM; shares compounds with DNMT1 inh;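 active = average inhibition of at least 30% in the single-concentration confirmation test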
DNMT1 interf = shows spectral interference in the DNMT1 beacon assay; shares compounds with DNMT1 inh; DNMT1 molecular beacon spectral interference counterscreen, fluorescence 485/520; activation (fluorescence interference), % at 10 µM; 2,300 compounds, 1% hits;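 active = activation of at least 30% at 10 µM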;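 note: DNMT1 catalytic domain with a HinP1I cleavage step and a FAM/dabcyl DNA beacon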
The depositor's hits bear a star; . = no result given.

SMILES | MT1-MMP act inh | Rpn11 block | SUMO1 PPI mod | DNMT1 inh | CSN inh | SKN-1 block | DNMT1 confirm | DNMT1 interf
S=C(NCc1ccco1)NCc1ccco1 | 1 | -11 | 5 | 50 | 16 | -5 | 1 | -1
Cc1ccc(C)c(NC(=O)CN(C)C(=O)c2cccc(-n3cccc3)c2)c1 | -2 | 9 | 15 | 94* | 29 | 2 | 9 | 2
Cc1cc(Br)cn2c(Cc3ccccc3C(F)(F)F)c(-c3cccc(Br)c3)nc12 | 5 | . | 1 | . | -1 | 8 | . | .
COc1cccc(S(=O)(=O)N(C)C[C@@H]2Oc3cc(Br)ccc3S(=O)(=O)N([C@@H](C)CO)C[C@@H]2C)c1 | -4 | -7 | 1 | 83* | -1 | 8 | 0 | 7
N=C1/C(=C/c2ccco2)C(=O)N=C2SC(CC(=O)N3CCCC3)=NN12 | 1 | -7 | 4 | 64* | 19 | -5 | 6 | 6
CCc1nc2ccc(C(=O)N3CCN(c4ccccc4)CC3)cn2c1N(C)CCCc1ccccc1 | -5 | 9 | -1 | -11 | -4 | -12 | . | .
Cc1ccc(-c2noc(CNc3ccccc3)n2)cc1 | 0 | 1 | -8 | -10 | -1 | -28 | . | .
COc1ccc(Cn2cc(CN3CCc4onc(-c5ccc(Br)cc5)c4C3=O)nn2)cc1 | 2 | . | 6 | . | 2 | 8 | . | .
Cc1cc(NC(=O)c2cc(-c3cccc(Cl)c3)on2)no1 | 0 | 2 | -1 | 17 | 0 | 13 | . | .
CCOC(=O)c1ccc(S(=O)(=O)N2CCC(C(=O)NCC3COc4ccccc4O3)CC2)cc1 (stereo unspecified) | 5 | 12 | 1 | -5 | 0 | 1 | . | .
CC(N)c1csc(Nc2nncc3ccccc23)n1 (stereo unspecified) | -4 | 8 | -5 | 7 | 2 | -9 | . | .
Cc1ccc(C(=O)NNC(=O)CSc2nnc3c(n2)[nH]c2ccc(F)cc23)cc1 | 4 | 10 | 7 | 105* | 43* | 16 | 5 | -1
CCOC(=O)C1(C)CCN1C(=O)c1ccc2c(c1)CCO2 (stereo unspecified) | 1 | -7 | -3 | 8 | 1 | 9 | . | .
CS(=O)(=O)c1ccc(-c2sc3ccccc3c2C(=O)N2CCN(c3ccc(F)cc3)CC2)cc1 | 9 | 0 | -1 | 60* | -5 | 15 | 10 | 1
O=C(COC(=O)c1ccc(-c2nnc(-c3ccccc3)o2)cc1)c1ccccc1 | 1 | 30 | 3 | 54* | -10 | 4 | 1 | 1
Clc1ccccc1OCc1nc(-c2ccncc2)no1 | 2 | -6 | -3 | -1 | 2 | 15 | . | .
CCCCn1nnnc1C(c1cc2ccccc2o1)N1CCN(c2ncccc2C#N)CC1 (stereo unspecified) | -9 | . | 5 | . | -1 | 20 | . | .
O=c1cccc(-c2cccc3ccccc23)o1 | -4 | . | -27 | . | 3 | 6 | . | .
O=C1CN(C(=O)NCC(=O)N[C@H](Cc2ccccc2)C(=O)O)c2ccccc2N1 | 0 | 1 | 2 | 74* | 1 | -9 | 1 | 6
O=C(Nc1ccc(N2CCCC2)cc1)c1cccc(-c2cc3ccccc3oc2=O)c1 | -7 | 13 | -2 | 76* | 8 | 6 | -1 | 4
O=C(N/N=C/c1cccnc1)c1cc2ccccc2o1 | -3 | -2 | -14 | 0 | -5 | -7 | . | .
CN(Cc1ccccc1)S(=O)(=O)c1ccc(Cl)nc1 | -1 | -1 | 2 | 2 | 40* | -5 | . | .
C[C@H](CO)N1C[C@H](C)[C@H](CN(C)Cc2ccncc2)Oc2cc(-c3ccccc3F)ccc2S1(=O)=O | -8 | 0 | 5 | -7 | 1 | -3 | . | .
O=C(COC(=O)C12CC3CC(CC(C3)C1)C2)Nc1ccc([N+](=O)[O-])cc1Cl | 3 | 6 | -8 | 72* | -11 | -5 | 3 | 5
O=C(Nc1ccc(N2CCCC2)cc1)c1ccc2ccccc2c1 | -1 | 4 | 1 | 61* | -3 | 5 | 3 | 2
SMILES | MT1-MMP act inh | Rpn11 block | SUMO1 PPI mod | DNMT1 inh | CSN inh | SKN-1 block | DNMT1 confirm | DNMT1 interf
O=C(COC(=O)Cc1ccc(Cl)cc1)NCc1ccco1 | 0 | -27 | 19 | 88* | 20 | 4 | 8 | 2
COc1ccc(C(=O)N/N=C/c2ccc(OC(=O)c3cccc4ccccc34)c([N+](=O)[O-])c2)cc1 | 9 | -10 | -16 | 53* | -8 | 2 | 5 | 0
O=C(Nc1sc2c(c1C(=O)O)CCC2)C(=O)N1CCOCC1 | -1 | -17 | 5 | 61* | 11 | 18 | 6 | 2
CCc1nc2ccc(C(=O)N(C)CCCN(C)C)cn2c1N(C)Cc1cc2ccccc2s1 | -5 | -6 | -1 | 0 | 2 | 3 | . | .
CCCCCCCCN1C(=O)[C@H](CC(=O)N2CCCC2)C[C@@]2(C(=O)OC)CC(C)(C)CC=C12 | -25 | . | 6 | . | -6 | 10 | . | .
CCN1CCc2nc(NC(=O)CC(c3ccccc3)c3ccccc3)sc2C1 | -4 | 30 | -4 | 44 | 5 | 5 | . | .
CC1(C(=O)NS(=O)(=O)c2ccc(F)cc2F)CCN1C(=O)Cc1cccc2ccccc12 (stereo unspecified) | -1 | -2 | 5 | -5 | -3 | 24 | . | .
CCn1c(SCC(=O)O)nc2sc3c(c2c1=O)CCC3 | -5 | -10 | 11 | 71* | 20 | 11 | 4 | -2
Cc1cc(N2CCCC2)ccc1NC(=O)COc1ccccc1 | -46 | 31 | -13 | 64* | 6 | 10 | 2 | 1
O=C(CSc1nc2ccccc2[nH]1)N=Nc1c(O)[nH]c2ccccc12 | -3 | -9 | -22 | 1 | 2 | -11 | . | .
O=c1ccn(Cc2ccccc2)c(SCc2ccccc2)n1 | 5 | -2 | -3 | -1 | -5 | 0 | . | .
COC(=O)c1c(C)noc1-c1ccc(Cl)cc1 | -4 | -1 | 4 | 0 | 7 | 5 | . | .
COc1ccc(CCN2CC(C(=O)OCC(=O)Nc3c(C)nn(-c4ccccc4)c3C)CC2=O)cc1OC (stereo unspecified) | 2 | -1 | 6 | 86* | 1 | 0 | 4 | 4
